Assay results from article PMC2926617 (Nucleic Acids Research, 2010).
Entries after “also recorded” stand apart in the source; their conditions may differ.

Experiments:
[1] = biological target: T1, CarS (Myxococcus xanthus, UniProt Q06911); assay: Yeast two-hybrid interaction with CarS; type: cell-based; settings: not shown
T1 sequence (Q06911 1-111): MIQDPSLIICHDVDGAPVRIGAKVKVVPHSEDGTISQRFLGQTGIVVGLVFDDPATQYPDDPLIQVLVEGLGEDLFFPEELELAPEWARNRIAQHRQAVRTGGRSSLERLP
Procedure, shortened: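 Yeast EGY48 carrying lacZ reporter pSH18-34 was cotransformed (lithium acetate) with LexA–CarA and B42–CarS or variant fusions. Equal-density cultures were spotted on galactose or glucose (basal fusion expression) plates with leucine, grown 1 day at 30°C, then overlaid with X-Gal agarose for 2–3 h (Gal) or ≥7 h (Glu). Interaction was scored by blue colour; single-hybrid cells served as controls.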

[2] = Analytical gel filtration of pure proteins; type: physicochemical; settings: Superdex200, 50 mM phosphate pH 7.5, 2 mM β-mercaptoethanol
Procedure, shortened: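 Superdex200 analytical size-exclusion HPLC in 50 mM phosphate pH 7.5, 2 mM β-mercaptoethanol and the required NaCl. Samples were 10–50 µM pure protein, or CarNt or CarHNt mixed with CarS or variant at equivalent concentrations. Flow was 0.4 ml/min with detection at 280, 235 and 220 nm. Peak fractions were identified by SDS–PAGE. Mr was taken from elution volume via log Mr = 7.64 – 0.209 Ve.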

[3] = biological target: T2, CarS1 (Myxococcus xanthus, UniProt Q06911); assay: Far-UV CD spectroscopy with CarS1; settings: 1:1 molar ratio with CarS1, 25°C, 100 mM KF, 7.5 mM phosphate pH 7.5
T2 sequence (Q06911 1-86): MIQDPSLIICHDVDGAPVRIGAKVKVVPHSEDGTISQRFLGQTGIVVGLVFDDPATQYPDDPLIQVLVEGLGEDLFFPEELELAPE
Procedure, shortened: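 Far-UV CD at 25°C, 10–20 µM samples in 100 mM KF, 7.5 mM phosphate pH 7.5, three scans averaged, 0.2-nm steps. Peptide (18 µM) or CarANt (11 µM) was measured alone and mixed 1:1 with CarS1. The read-out was molar ellipticity difference between the mixture and CarS1 alone.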

[4] = test system: CarS(F77A); assay: ITC titration with CarS; type: binding, Myxococcus xanthus; settings: pH 7.5
Procedure, shortened: (§1)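 ITC in 100 mM NaCl, 50 mM phosphate pH 7.5, 2 mM β-mercaptoethanol, 0.05% sodium azide; samples were dialysed or dissolved in this buffer and degassed. Cell held 20 µM CarANt or peptide, titrated with 30 injections of 0.22 mM CarS variant, stirring 300 rpm. Heat of dilution was subtracted using buffer controls. Data were fit to a single-site model; at least two independent titrations.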

[5] = test system: CarS(D52A/D53A); assay: ITC titration with CarS; type: binding, Myxococcus xanthus; settings: pH 7.5
Procedure, shortened: as §1

[6] = biological target: T1, CarS; assay: ITC titration with CarS; type: binding; settings: ITC
[7] = biological target: T2, CarS1; assay: NMR chemical shift mapping on labeled H6CarS1; type: binding; settings: ^15N, ^13C-H6CarS1 0.10–0.25 mM titrated with unlabeled CarANt, P01 or P02, 25°C or 45°C
[8] = biological target: T1, CarS; assay: Far-UV CD spectroscopy with CarS; settings: 25°C, 100 mM KF, 7.5 mM phosphate pH 7.5
Procedure, shortened: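 Far-UV CD was recorded at 25°C in 0.2-nm steps (adaptive sampling) with 2-nm slit width, averaging three scans. Samples were 10–20 µM protein, peptide or 1:1 mixture in 100 mM KF, 7.5 mM phosphate pH 7.5. The instrument was calibrated with (+)-10-camphorsulfonic acid.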

Row | Molecule | Two-hybrid interaction with CarS [1] | Apparent Mr of pure protein [2] | Far-UV CD change / helix content in presence of CarS1 [3] | ITC heat change / binding [4] | ITC heat change / binding [5] | KD relative to P01 and P02 [6] | N (binding stoichiometry) ([6]; CarS, 25 °C, pH 7.5, 100 mM NaCl, 50 mM phosphate, 2 mM β-mercaptoethanol, 0.05% sodium azide, 20 µM CarANt or peptide titrated with 0.22 mM CarS, average of at least two independent titrations) | ΔH ([6]; CarS, 25 °C, pH 7.5, 100 mM NaCl, 50 mM phosphate, average of at least two independent titrations) | Kd ([6]; CarS, 25 °C, pH 7.5, 100 mM NaCl, 50 mM phosphate, single-site binding model, average of at least two independent titrations) | Chemical shift perturbations of labeled H6CarS1 [7] | Far-UV CD change in presence of CarS [8]
1 | R27A variant of whole CarH (protein) MAERTYRINIAAELAGVRVELIRAWEARYGVLTPRRTPAGYRAYTDRDVAVLKQLKRLTDEGVAISEAAKLLPQLMEGLEAEVAGRGASQDARPHAETWRESMLAATQAYDQPRVSDVLDEVLAALPPLKAFDEVLAPLLCDVGERWESGTLTVAQEHLVSQMVRARLVSLLHAAPLGRHRHGVLACFPEEEHEMGLLGAALRLRHLGVRVTLLGQRVPAEDLGRAVLALRPDFVGLSTVASRSAEDFEDTLTRLRQALPRGLPVWVGGAAARSHQAVCERLAVHVFQGEEDWDRLAGT | lack of interaction with CarS | – | – | – | – | – | – | – | – | – | –
2 | CarANt: the highly basic and autonomously folded N-terminal DNA-binding domain of CarA (protein, left off: H6, end not stated, cleaved) MTLRIRTIARMTGIREATLRAWERRYGFPRPLRSEGNNYRVYSREEVEAVRRVARLIQEEGLSVSEAIAQVKTEPPRE | – | 9.6 kDa | no significant change | could not be detected; also recorded: ^aHeat changes were negligible or undetected for the following titrations: (i) CarANt or P01 with CarS(F77A) or CarS(D52A/D53A); (ii) P03 with CarS or CarS1; (iii) TtP01 with CarS (for details on peptides P01, P02, P03, CHP01 and TtP01, see Figures 3A and 4A, and text) | could not be detected; also recorded: ^aHeat changes were negligible or undetected for the following titrations: (i) CarANt or P01 with CarS(F77A) or CarS(D52A/D53A); (ii) P03 with CarS or CarS1; (iii) TtP01 with CarS (for details on peptides P01, P02, P03, CHP01 and TtP01, see Figures 3A and 4A, and text) | over an order of magnitude lower | 0.94 ± 0.01 | −9.24 ± 0.02 kcalmol^−1 | ~10 nM | significant perturbations for the methyl cross-peaks of V26, L63, L75, L81 (Figure 1C) and I64 | in a manner similar to CarS1
